What was measured:
Assay type in all cases: functional, organism-based
Escherichia coli [1] = test: In vitro inhibition of Escherichia coli K-12 growth.
Escherichia coli [2] = test: In vitro concentration required for growth inhibition of Escherichia coli K-12 strain resistant to 10e-3 M 5-flourouracil
Procedure, shortened: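 In vitro growth assay on an E. coli K-12 strain resistant to 10^-3 M 5-fluorouracil. IC50 is the concentration giving 50% inhibition of E. coli K-12 growth. The growth procedure follows earlier published methods.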

Escherichia coli [3] = test: In vitro concentration required for growth inhibition of 5-fluorouracil resistant strain of Escherichia coli in presence of 2'-deoxyuridine metabolite at 10e-3 M concentration.
Escherichia coli [4] = test: In vitro concentration required for growth inhibition of 5-fluorouracil resistant strain of Escherichia coli in presence of cytosine metabolite at 10e-3 M concentration.
Escherichia coli [5] = test: In vitro concentration required for growth inhibition of 5-fluorouracil resistant strain of Escherichia coli in presence of 2'-deoxycytidine metabolite at 10e-3 M concentration.
Escherichia coli [6] = test: In vitro concentration required for growth inhibition of 5-fluorouracil resistant strain of Escherichia coli in presence of thymidine metabolite at 10e-3 M concentration.
Escherichia coli [7] = test: In vitro concentration required for growth inhibition of 5-fluorouracil resistant strain of Escherichia coli in presence of uridine metabolite at 10e-3 M concentration.
Escherichia coli [8] = test: In vitro concentration required for growth inhibition of 5-fluorouracil resistant strain of Escherichia coli in presence of uracil metabolite at 10e-3 M concentration.
Escherichia coli [9] = test: In vitro concentration required for growth inhibition of 5-fluorouracil resistant strain of Escherichia coli in presence of cytidine metabolite at 10e-3 M concentration.
Escherichia coli [10] = test: In vitro concentration required for growth inhibition of 5-fluorouracil resistant strain of Escherichia coli in presence of thymine metabolite at 10e-3 M concentration.

SMILES | IC50 (Escherichia coli [1]) [µM] | other results
CC(C)n1ccc(N)nc1=O | > 1000 | –
Cc1cn(COCCN)c(=O)[nH]c1=O | 310 | –
CCCCCCC(C(C)=O)n1ccc(N)nc1=O (configuration not stated) | 30 | –
O=C(OCCOCn1cc(F)c(=O)[nH]c1=O)c1ccccc1 | 9 | IC50 (Escherichia coli [2]): 180 µM
Cc1cn(COCCN=[N+]=[N-])c(=O)[nH]c1=O | 250 | –
NC(=O)OCCOCn1ccc(N)nc1=O | 910 | –
Cc1cn(COCCOC(=O)c2ccccc2)c(=O)[nH]c1=O | 860 | –
COc1ccn(C)c(=O)n1 | 61 | –
CC(=O)Nc1ccn(COCCN=[N+]=[N-])c(=O)n1 | > 1000 | –
Nc1ccn(COCCO)c(=O)n1 | 87 | –
CC(=O)Nc1ccn(COCCO)c(=O)n1 | > 1000 | –
Cn1ccc(=O)n(C)c1=O | 15 | –
O=c1ccn(COCCO)c(=O)[nH]1 | 320 | –
CN(C)c1ccn(C)c(=O)n1 | 80 | –
O=C(OCCOCn1ccc(=O)[nH]c1=O)c1ccccc1 | 100 | –
Nc1ccn(COCCOC(=O)c2ccccc2)c(=O)n1 | 900 | –
CC(=O)C(C)n1ccc(N)nc1=O (configuration not stated) | 560 | –
[N-]=[N+]=NCCOCn1ccc(N)nc1=O | 440 | –
CC(=O)Nc1ccn(COCCOC(=O)Oc2ccccc2)c(=O)n1 | > 1000 | –
NCCOCn1ccc(N)nc1=O | > 1000 | –
Cc1cn(COCCO)c(=O)[nH]c1=O | > 1000 | –
O=c1[nH]c(=O)n(COCCO)cc1F | 1.2 | IC50 (Escherichia coli [3]): 370 µM; IC50 (Escherichia coli [4]): 7.4 µM; IC50 (Escherichia coli [2]): 4.2 µM; IC50 (Escherichia coli [5]): 9.5 µM; IC50 (Escherichia coli [6]): 1000 µM; IC50 (Escherichia coli [7]): 240 µM; IC50 (Escherichia coli [8]): 8.4 µM; IC50 (Escherichia coli [9]): 9.1 µM; IC50 (Escherichia coli [10]): 730 µM

— ChEMBL document CHEMBL1121868, “Synthesis and biological effects of acyclic pyrimidine nucleoside analogues” (J Med Chem, 1981)
